Experimental data: ChEMBL document CHEMBL5303300, “EUbOPEN Chemogenomics Library - Multiplex” (2023)
Where “and” joins values, the source holds several entries; their conditions need not be identical. Equal entries are not always repeated.

Tests used:
[1] = tested on: Fibroblast; experiment: Multiplex assay against human fibroblast; assay type: toxicity, cell-based; conditions: number of replicates 2
How it was run: (§1)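 Cells were classed with CellPathfinder machine-learning gating, first as Hoechst high-intensity objects or normal cells, then (normal cells) as healthy, pyknosed or fragmented nuclei, and finally (pyknosed cells) as mitotic or apoptotic. Staining of live cells at seeding used Hoechst33342, BioTracker Green Microtubule Cytoskeleton Dye, MitoTracker Red and Annexin V Alexa Fluor 680, with imaging on a CQ1 microscope at 37°C and 5% CO2 after compound addition. Tubulin, mitochondrial-mass and membrane-permeability phenotypes are per cents of healthy-nucleus cells.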

[2] = tested on: HEK-293T; experiment: Multiplex assay against HEK293T; assay type: toxicity, cell-based; conditions: human, number of replicates 2; how it was run: as §1
[3] = 12 h, 1 µM, compound concentration 1 uM
[4] = 12 h, 10 µM, compound concentration 10 uM
[5] = 24 h, 1 µM, compound concentration 1 uM
[6] = 24 h, 10 µM, compound concentration 10 uM
[7] = 48 h, 1 µM, compound concentration 1 uM
[8] = 48 h, 10 µM, compound concentration 10 uM

O=C1NC(=NCc2cccs2)SC1=Cc1ccc2ncccc2c1
Population Apoptotic (%) [1, 3]: 31% and 38% | Population Fragmented Nuclei (%) [1, 3]: 17% and 11% | Population Healthy Nuclei (%) [1, 3]: 65% and 76% | Population Hoechst High Intensity Objects (%) [1, 3]: 0% | Population Membrane Permeable-Phenotype (%) [1, 3]: 4% and 3% | Population Mitochondria Different-Phenotype (%) [1, 3]: 0% | Population Mitotic Cells (%) [1, 3]: 68% and 61% | Population Normal (%) [1, 3]: 100% | Population Pyknosed Nuclei (%) [1, 3]: 16% and 12% | Population Tubulin-Different-Phenotype (%) [1, 3]: 5% and 6% | Total Cell Count [1, 3]: 193 and 211 | Population Apoptotic (%) [1, 4]: 50% and 51% | Population Fragmented Nuclei (%) [1, 4]: 13% and 9% | Population Healthy Nuclei (%) [1, 4]: 74% and 78% | Population Hoechst High Intensity Objects (%) [1, 4]: 0% | Population Membrane Permeable-Phenotype (%) [1, 4]: 2% and 4% | Population Mitochondria Different-Phenotype (%) [1, 4]: 0% and 1% | Population Mitotic Cells (%) [1, 4]: 50% and 48% | Population Normal (%) [1, 4]: 100% | Population Pyknosed Nuclei (%) [1, 4]: 12% | Population Tubulin-Different-Phenotype (%) [1, 4]: 34% and 20% | Total Cell Count [1, 4]: 190 and 238 | Population Apoptotic (%) [1, 5]: 42% and 26% | Population Fragmented Nuclei (%) [1, 5]: 15% and 10% | Population Healthy Nuclei (%) [1, 5]: 66% and 72% | Population Hoechst High Intensity Objects (%) [1, 5]: 0% | Population Membrane Permeable-Phenotype (%) [1, 5]: 2% and 6% | Population Mitochondria Different-Phenotype (%) [1, 5]: 0% | Population Mitotic Cells (%) [1, 5]: 57% and 73% | Population Normal (%) [1, 5]: 100% | Population Pyknosed Nuclei (%) [1, 5]: 18% and 17% | Population Tubulin-Different-Phenotype (%) [1, 5]: 4% and 6% | Total Cell Count [1, 5]: 183 and 219 | Population Apoptotic (%) [1, 6]: 69% and 61% | Population Fragmented Nuclei (%) [1, 6]: 10% and 12% | Population Healthy Nuclei (%) [1, 6]: 82% and 75% | Population Hoechst High Intensity Objects (%) [1, 6]: 0% | Population Membrane Permeable-Phenotype (%) [1, 6]: 4% and 2% | Population Mitochondria Different-Phenotype (%) [1, 6]: 1% and 3% | Population Mitotic Cells (%) [1, 6]: 30% and 38% | Population Normal (%) [1, 6]: 100% and 99% | Population Pyknosed Nuclei (%) [1, 6]: 6% and 12% | Population Tubulin-Different-Phenotype (%) [1, 6]: 26% and 23% | Total Cell Count [1, 6]: 191 and 241 | Population Apoptotic (%) [1, 7]: 65% and 75% | Population Fragmented Nuclei (%) [1, 7]: 17% and 14% | Population Healthy Nuclei (%) [1, 7]: 65% and 68% | Population Hoechst High Intensity Objects (%) [1, 7]: 0% | Population Membrane Permeable-Phenotype (%) [1, 7]: 2% and 3% | Population Mitochondria Different-Phenotype (%) [1, 7]: 0% | Population Mitotic Cells (%) [1, 7]: 34% and 25% | Population Normal (%) [1, 7]: 99% and 100% | Population Pyknosed Nuclei (%) [1, 7]: 17% | Population Tubulin-Different-Phenotype (%) [1, 7]: 10% and 6% | Total Cell Count [1, 7]: 185 and 211 | Population Apoptotic (%) [1, 8]: 73% and 62% | Population Fragmented Nuclei (%) [1, 8]: 15% and 11% | Population Healthy Nuclei (%) [1, 8]: 77% and 76% | Population Hoechst High Intensity Objects (%) [1, 8]: 0% | Population Membrane Permeable-Phenotype (%) [1, 8]: 0% | Population Mitochondria Different-Phenotype (%) [1, 8]: 0% and 2% | Population Mitotic Cells (%) [1, 8]: 26% and 37% | Population Normal (%) [1, 8]: 100% | Population Pyknosed Nuclei (%) [1, 8]: 7% and 11% | Population Tubulin-Different-Phenotype (%) [1, 8]: 30% and 28% | Total Cell Count [1, 8]: 201 and 239 | Population Apoptotic (%) [2, 3]: 54% and 38% | Population Fragmented Nuclei (%) [2, 3]: 6% and 4% | Population Healthy Nuclei (%) [2, 3]: 78% and 85% | Population Hoechst High Intensity Objects (%) [2, 3]: 8% and 7% | Population Membrane Permeable-Phenotype (%) [2, 3]: 4% and 2% | Population Mitochondria Different-Phenotype (%) [2, 3]: 15% and 9% | Population Mitotic Cells (%) [2, 3]: 45% and 61% | Population Normal (%) [2, 3]: 91% and 92% | Population Pyknosed Nuclei (%) [2, 3]: 15% and 10% | Population Tubulin-Different-Phenotype (%) [2, 3]: 46% and 45% | Total Cell Count [2, 3]: 632 and 733 | Population Apoptotic (%) [2, 4]: 54% and 69% | Population Fragmented Nuclei (%) [2, 4]: 1% and 2% | Population Healthy Nuclei (%) [2, 4]: 90% and 92% | Population Hoechst High Intensity Objects (%) [2, 4]: 3% and 6% | Population Membrane Permeable-Phenotype (%) [2, 4]: 4% | Population Mitochondria Different-Phenotype (%) [2, 4]: 21% and 19% | Population Mitotic Cells (%) [2, 4]: 45% and 30% | Population Normal (%) [2, 4]: 96% and 93% | Population Pyknosed Nuclei (%) [2, 4]: 7% and 5% | Population Tubulin-Different-Phenotype (%) [2, 4]: 78% and 72% | Total Cell Count [2, 4]: 644 and 684 | Population Apoptotic (%) [2, 5]: 40% and 31% | Population Fragmented Nuclei (%) [2, 5]: 6% and 4% | Population Healthy Nuclei (%) [2, 5]: 84% and 89%
